Laboratory results as given in PMC7004521 (Cancer Science, 2019).

Experiment: Adverse events suspected to be study drug related, phase 1 study
Type: in vivo, human
Procedure, shortened: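 Adult patients with advanced solid tumours and confirmed MET dysregulation took oral capsules twice daily from 100 up to 600 mg in escalation, or 400 mg bid tablets, in 28-day cycles. Expansion was 600 mg bid capsules, with a switch to 400 mg bid tablets allowed. Patients were included if they had ≥1 dose and ≥1 valid post-baseline safety assessment. Events were graded by CTCAE v4.0.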

[1] = drug-related, escalation 600 mg bid n=8
[2] = drug-related, escalation 100-350 mg bid n=16
[3] = drug-related, expansion RP2D HCC n=11
[4] = drug-related, expansion RP2D gastric cancer n=9
[5] = drug-related, expansion RP2D other n=18

SMILES: CNC(=O)c1ccc(-c2cnc3ncc(Cc4ccc5ncccc5c4)n3n2)cc1F [capmatinib]
- Hypoalbuminemia, grade 3/4 [1]: 0 n (%)
- Hypophagia, all grades [1]: 0 n (%)
- Hypophagia, grade 3/4 [1]: 0 n (%)
- Lipase increased, all grades [1]: 0 n (%)
- Lipase increased, grade 3/4 [1]: 0 n (%)
- Maculo‐papular rash, all grades [1]: 0 n (%)
- Maculo‐papular rash, grade 3/4 [1]: 0 n (%)
- Myalgia, all grades [1]: 0 n (%)
- Myalgia, grade 3/4 [1]: 0 n (%)
- Nausea, all grades [1]: 3 (38) n (%)
- Nausea, grade 3/4 [1]: 0 n (%)
- Odynophagia, all grades [1]: 0 n (%)
- Odynophagia, grade 3/4 [1]: 0 n (%)
- Peripheral edema, all grades [1]: 1 (13) n (%)
- Peripheral edema, grade 3/4 [1]: 0 n (%)
- Pyrexia, all grades [1]: 0 n (%)
- Pyrexia, grade 3/4 [1]: 0 n (%)
- Stomatitis, all grades [1]: 1 (13) n (%)
- Stomatitis, grade 3/4 [1]: 0 n (%)
- Thrombocytopenia, all grades [1]: 0 n (%)
- Thrombocytopenia, grade 3/4 [1]: 0 n (%)
- Total protein decreased, all grades [1]: 1 (13) n (%)
- Total protein decreased, grade 3/4 [1]: 0 n (%)
- Upper abdominal pain, all grades [1]: 0 n (%)
- Upper abdominal pain, grade 3/4 [1]: 0 n (%)
- Vomiting, all grades [1]: 3 (38) n (%)
- Vomiting, grade 3/4 [1]: 0 n (%)
- ALT increased, all grades [2]: 0 n (%)
- ALT increased, grade 3/4 [2]: 0 n (%)
- AST increased, all grades [2]: 1 (6) n (%)
- Amylase increased, all grades [2]: 2 (13) n (%)
- Amylase increased, grade 3/4 [2]: 1 (6) n (%)
- Asthenia, all grades [2]: 4 (25) n (%)
- Asthenia, grade 3/4 [2]: 0 n (%)
- Blood bilirubin increased, all grades [2]: 3 (19) n (%)
- Blood bilirubin increased, grade 3/4 [2]: 1 (6) n (%)
- Blood creatinine increased, all grades [2]: 2 (13) n (%)
- Blood creatinine increased, grade 3/4 [2]: 0 n (%)
- Constipation, all grades [2]: 2 (13) n (%)
- Constipation, grade 3/4 [2]: 0 n (%)
- Decreased appetite, all grades [2]: 5 (31) n (%)
- Decreased appetite, grade 3/4 [2]: 1 (6) n (%)
- Diarrhea, all grades [2]: 2 (13) n (%)
- Diarrhea, grade 3/4 [2]: 0 n (%)
- Dizziness, all grades [2]: 0 n (%)
- Dizziness, grade 3/4 [2]: 0 n (%)
- Dyspepsia, all grades [2]: 0 n (%)
- Dyspepsia, grade 3/4 [2]: 0 n (%)
- Fatigue, all grades [2]: 3 (19) n (%)
- Fatigue, grade 3/4 [2]: 2 (13) n (%)
- Headache, all grades [2]: 1 (6) n (%)
- Headache, grade 3/4 [2]: 0 n (%)
- Hypoalbuminemia, all grades [2]: 3 (19) n (%)
- Hypoalbuminemia, grade 3/4 [2]: 1 (6) n (%)
- Hypophagia, all grades [2]: 2 (13) n (%)
- Hypophagia, grade 3/4 [2]: 2 (13) n (%)
- Lipase increased, all grades [2]: 1 (6) n (%)
- Lipase increased, grade 3/4 [2]: 1 (6) n (%)
- Maculo‐papular rash, all grades [2]: 0 n (%)
- Maculo‐papular rash, grade 3/4 [2]: 0 n (%)
- Myalgia, all grades [2]: 2 (13) n (%)
- Myalgia, grade 3/4 [2]: 0 n (%)
- Nausea, all grades [2]: 3 (19) n (%)
- Nausea, grade 3/4 [2]: 0 n (%)
- Odynophagia, all grades [2]: 1 (6) n (%)
- Odynophagia, grade 3/4 [2]: 0 n (%)
- Peripheral edema, all grades [2]: 3 (19) n (%)
- Peripheral edema, grade 3/4 [2]: 1 (6) n (%)
- Pyrexia, all grades [2]: 1 (6) n (%)
- Pyrexia, grade 3/4 [2]: 0 n (%)
- Stomatitis, all grades [2]: 0 n (%)
- Stomatitis, grade 3/4 [2]: 0 n (%)
- Thrombocytopenia, all grades [2]: 1 (6) n (%)
- Thrombocytopenia, grade 3/4 [2]: 0 n (%)
- Total protein decreased, all grades [2]: 1 (6) n (%)
- Total protein decreased, grade 3/4 [2]: 0 n (%)
- Upper abdominal pain, all grades [2]: 1 (6) n (%)
- Upper abdominal pain, grade 3/4 [2]: 0 n (%)
- Vomiting, all grades [2]: 4 (25) n (%)
- Vomiting, grade 3/4 [2]: 0 n (%)
- ALT increased, all grades [3]: 0 n (%)
- ALT increased, grade 3/4 [3]: 0 n (%)
- AST increased, all grades [3]: 1 (9) n (%)
- AST increased, grade 3/4 [3]: 1 (9) n (%)
- Amylase increased, all grades [3]: 0 n (%)
- Amylase increased, grade 3/4 [3]: 0 n (%)
- Asthenia, all grades [3]: 1 (9) n (%)
- Asthenia, grade 3/4 [3]: 0 n (%)
- Blood bilirubin increased, all grades [3]: 0 n (%)
- Blood bilirubin increased, grade 3/4 [3]: 0 n (%)
- Blood creatinine increased, all grades [3]: 1 (9) n (%)
- Blood creatinine increased, grade 3/4 [3]: 1 (9) n (%)
- Constipation, all grades [3]: 0 n (%)
- Constipation, grade 3/4 [3]: 0 n (%)
- Decreased appetite, all grades [3]: 2 (18) n (%)
- Decreased appetite, grade 3/4 [3]: 0 n (%)
- Diarrhea, all grades [3]: 4 (36) n (%)
- Diarrhea, grade 3/4 [3]: 0 n (%)
- Dizziness, all grades [3]: 1 (9) n (%)
- Dizziness, grade 3/4 [3]: 0 n (%)
- Dyspepsia, all grades [3]: 0 n (%)
- Dyspepsia, grade 3/4 [3]: 0 n (%)
- Fatigue, all grades [3]: 3 (27) n (%)
- Fatigue, grade 3/4 [3]: 0 n (%)
- Headache, all grades [3]: 0 n (%)
- Headache, grade 3/4 [3]: 0 n (%)
- Hypoalbuminemia, all grades [3]: 0 n (%)
- Hypoalbuminemia, grade 3/4 [3]: 0 n (%)
- Lipase increased, all grades [3]: 2 (18) n (%)
- Lipase increased, grade 3/4 [3]: 2 (18) n (%)
- Localized edema, all grades [3]: 0 n (%)
- Localized edema, grade 3/4 [3]: 0 n (%)
- Maculo‐papular rash, all grades [3]: 0 n (%)
- Maculo‐papular rash, grade 3/4 [3]: 0 n (%)
- Myalgia, all grades [3]: 0 n (%)
- Myalgia, grade 3/4 [3]: 0 n (%)
- Nausea, all grades [3]: 5 (46) n (%)
- Nausea, grade 3/4 [3]: 1 (9) n (%)
- Odynophagia, all grades [3]: 0 n (%)
- Odynophagia, grade 3/4 [3]: 0 n (%)
- Peripheral edema, all grades [3]: 3 (27) n (%)
- Peripheral edema, grade 3/4 [3]: 0 n (%)
- Pyrexia, all grades [3]: 0 n (%)
- Pyrexia, grade 3/4 [3]: 0 n (%)
- Stomatitis, all grades [3]: 0 n (%)
- Stomatitis, grade 3/4 [3]: 0 n (%)
- Thrombocytopenia, all grades [3]: 1 (9) n (%)
- Thrombocytopenia, grade 3/4 [3]: 0 n (%)
- Total protein decreased, all grades [3]: 0 n (%)
- Total protein decreased, grade 3/4 [3]: 0 n (%)
- Upper abdominal pain, all grades [3]: 0 n (%)
- Upper abdominal pain, grade 3/4 [3]: 0 n (%)
- Vomiting, all grades [3]: 3 (27) n (%)
- Vomiting, grade 3/4 [3]: 1 (9) n (%)
- ALT increased, all grades [4]: 1 (11) n (%)
- ALT increased, grade 3/4 [4]: 1 (11) n (%)
- AST increased, all grades [4]: 1 (11) n (%)
- Amylase increased, all grades [4]: 0 n (%)
- Amylase increased, grade 3/4 [4]: 0 n (%)
- Asthenia, all grades [4]: 0 n (%)
- Asthenia, grade 3/4 [4]: 0 n (%)
- Blood bilirubin increased, all grades [4]: 0 n (%)
- Blood bilirubin increased, grade 3/4 [4]: 0 n (%)
- Blood creatinine increased, all grades [4]: 0 n (%)
- Blood creatinine increased, grade 3/4 [4]: 0 n (%)
- Constipation, all grades [4]: 0 n (%)
- Constipation, grade 3/4 [4]: 0 n (%)
- Decreased appetite, all grades [4]: 0 n (%)
- Decreased appetite, grade 3/4 [4]: 0 n (%)
- Diarrhea, all grades [4]: 0 n (%)
- Diarrhea, grade 3/4 [4]: 0 n (%)
- Dizziness, all grades [4]: 0 n (%)
- Dizziness, grade 3/4 [4]: 0 n (%)
- Dyspepsia, all grades [4]: 0 n (%)
- Dyspepsia, grade 3/4 [4]: 0 n (%)
- Fatigue, all grades [4]: 3 (33) n (%)
- Fatigue, grade 3/4 [4]: 1 (11) n (%)
- Headache, all grades [4]: 1 (11) n (%)
- Headache, grade 3/4 [4]: 0 n (%)
- Hypoalbuminemia, all grades [4]: 0 n (%)
- Hypoalbuminemia, grade 3/4 [4]: 0 n (%)
- Lipase increased, all grades [4]: 0 n (%)
- Lipase increased, grade 3/4 [4]: 0 n (%)
- Localized edema, all grades [4]: 0 n (%)
- Localized edema, grade 3/4 [4]: 0 n (%)
- Maculo‐papular rash, all grades [4]: 0 n (%)
- Maculo‐papular rash, grade 3/4 [4]: 0 n (%)
- Myalgia, all grades [4]: 0 n (%)
- Myalgia, grade 3/4 [4]: 0 n (%)
- Nausea, all grades [4]: 0 n (%)
- Nausea, grade 3/4 [4]: 0 n (%)
- Odynophagia, all grades [4]: 0 n (%)
- Odynophagia, grade 3/4 [4]: 0 n (%)
- Peripheral edema, all grades [4]: 3 (33) n (%)
- Peripheral edema, grade 3/4 [4]: 0 n (%)
- Pyrexia, all grades [4]: 0 n (%)
- Pyrexia, grade 3/4 [4]: 0 n (%)
- Stomatitis, all grades [4]: 0 n (%)
- Stomatitis, grade 3/4 [4]: 0 n (%)
- Thrombocytopenia, all grades [4]: 1 (11) n (%)
- Thrombocytopenia, grade 3/4 [4]: 1 (11) n (%)
- Total protein decreased, all grades [4]: 0 n (%)
- Total protein decreased, grade 3/4 [4]: 0 n (%)
- Upper abdominal pain, all grades [4]: 0 n (%)
- Upper abdominal pain, grade 3/4 [4]: 0 n (%)
- Vomiting, all grades [4]: 0 n (%)
- Vomiting, grade 3/4 [4]: 0 n (%)
- ALT increased, all grades [5]: 1 (6) n (%)
- ALT increased, grade 3/4 [5]: 1 (6) n (%)
- AST increased, all grades [5]: 2 (11) n (%)
- Amylase increased, all grades [5]: 0 n (%)
- Amylase increased, grade 3/4 [5]: 0 n (%)
- Asthenia, all grades [5]: 1 (6) n (%)
- Asthenia, grade 3/4 [5]: 0 n (%)
- Blood bilirubin increased, all grades [5]: 0 n (%)
- Blood bilirubin increased, grade 3/4 [5]: 0 n (%)
- Blood creatinine increased, all grades [5]: 1 (6) n (%)
- Blood creatinine increased, grade 3/4 [5]: 0 n (%)
- Constipation, all grades [5]: 1 (6) n (%)
- Constipation, grade 3/4 [5]: 0 n (%)
- Decreased appetite, all grades [5]: 2 (11) n (%)
- Decreased appetite, grade 3/4 [5]: 0 n (%)
- Diarrhea, all grades [5]: 3 (17) n (%)
- Diarrhea, grade 3/4 [5]: 0 n (%)
- Dizziness, all grades [5]: 1 (6) n (%)
- Dizziness, grade 3/4 [5]: 0 n (%)
- Dyspepsia, all grades [5]: 2 (11) n (%)
- Dyspepsia, grade 3/4 [5]: 0 n (%)
- Fatigue, all grades [5]: 3 (17) n (%)
- Fatigue, grade 3/4 [5]: 0 n (%)
- Headache, all grades [5]: 0 n (%)
- Headache, grade 3/4 [5]: 0 n (%)
- Hypoalbuminemia, all grades [5]: 1 (6) n (%)
- Hypoalbuminemia, grade 3/4 [5]: 0 n (%)
- Lipase increased, all grades [5]: 1 (6) n (%)
- Lipase increased, grade 3/4 [5]: 0 n (%)
- Localized edema, all grades [5]: 2 (11) n (%)
- Localized edema, grade 3/4 [5]: 0 n (%)
- Maculo‐papular rash, all grades [5]: 2 (11) n (%)
- Maculo‐papular rash, grade 3/4 [5]: 0 n (%)
- Myalgia, all grades [5]: 2 (11) n (%)
- Myalgia, grade 3/4 [5]: 0 n (%)
- Nausea, all grades [5]: 6 (33) n (%)
- Nausea, grade 3/4 [5]: 0 n (%)
- Odynophagia, all grades [5]: 0 n (%)
- Odynophagia, grade 3/4 [5]: 0 n (%)
- Peripheral edema, all grades [5]: 4 (22) n (%)
- Peripheral edema, grade 3/4 [5]: 0 n (%)
- Pyrexia, all grades [5]: 0 n (%)
- Pyrexia, grade 3/4 [5]: 0 n (%)
- Stomatitis, all grades [5]: 1 (6) n (%)
- Stomatitis, grade 3/4 [5]: 0 n (%)
- Thrombocytopenia, all grades [5]: 0 n (%)
- Thrombocytopenia, grade 3/4 [5]: 0 n (%)
- Total protein decreased, all grades [5]: 0 n (%)
- Total protein decreased, grade 3/4 [5]: 0 n (%)
- Upper abdominal pain, all grades [5]: 0 n (%)
- Upper abdominal pain, grade 3/4 [5]: 0 n (%)
- Vomiting, all grades [5]: 4 (22) n (%)
- Vomiting, grade 3/4 [5]: 0 n (%)
- lipase increase, grade 3 or 4 (suspected study drug‐related, dose‐expansion cohorts): 5%
